Test results: ChEMBL document CHEMBL4480411, “Discovery of Second Generation RORγ Inhibitors Composed of an Azole Scaffold” (J Med Chem, 2019)

How the values were obtained:
[1] = Inhibition of GAL4-fused mouse LXR transcriptional activity expressed in CHOK1 cells after 2 days by luciferase reporter gene assay; format: cell-based; details: CHO-K1, 48 h
[2] = tested on: Mus musculus; assay: Anti-inflammatory activity in orally dosed C57BL/6 mouse model of MOG (35 to 55 residues)/pertussis toxin/anti-CD3 antibody-induced experimental allergic encephalomyelitis assessed as inhibition of IL17 production measured 8 hrs after post dose by ELISA; format: functional
How it was run: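 Female C57BL/6 mice immunized subcutaneously at two back sites (75 μg MOG35–55 per site; peptide at 3 mg/mL in D-PBS emulsified 1:1 with complete Freund's adjuvant), plus intraperitoneal pertussis toxin 0.2 μg on days 1 and 3. Day 5: anti-CD3 1 μg i.v. Oral dosing 3 h or 8 h before anti-CD3, 5 mice/group. Blood taken 2 h post-anti-CD3; plasma IL-17A measured by ELISA.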

[3] = Volume of distribution at steady state in CD(SD) rat at 1 mg/kg, iv; format: ADME, organism-based; details: in vivo, read-out: Vdss

With `CC(C)(C)Cc1cc(-c2onc([C@@H](CCC(=O)[O-])CC(=O)Nc3ccc(Cl)cc3Cl)c2C2CC2)no1.[Na+]` the EC50 [1] was over 20 µM, the Activity [2] was “Dose-dependent effect” and the ED50 ([2]; C57BL/6, po) was 3 mg/kg. It also gave a Vd [3] of 0.76 L/kg.
